The source of these data is ChEMBL document CHEMBL4396874, “Consideration of Binding Kinetics in the Design of Stapled Peptide Mimics of the Disordered Proteins Eukaryotic Translation Initiation Factor 4E-Binding Protein 1 and Eukaryotic Translation Initiation Factor 4G” (J Med Chem, 2019).

Activity calls are given as the source filed them. The rule behind the calls is not given here. Bridge positions count the residues as written; N and C are the ends. Square brackets hold non-standard residues; d marks the D form. Peptide text beside a SMILES is read from it. S5 = C=CCCC[C@](C)(N)C(=O)O

The term IC50 denotes the concentration at which inhibition is half-maximal. Higher therefore signals lower potency.

For series [1], the system named is MDA-MB-231. Description: Anti-proliferative activity against human MDA-MB-231 cells at 5 to 20 uM after 6 days by CellTiter-Glo assay. The series is classed as functional, cell-based. The gist of the method: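 MDA-MB-231 cells (RPMI-1640, 10% FBS, 2 mM glutamine) plated at 2000 cells/well; peptides added at varying concentrations in triplicate for 6 days. Medium then replaced with OptiMEM, cells lysed with CellTiter-Glo reagent, luminescence read within 1 h. Data normalized; triplicate biological replicates.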

Series [2] has as its system MDA-MB-231. Description: Effect on total 4E-BP1 level in human MDA-MB-231 cells at 5 uM after 6 hrs by Western blot analysis. In kind it is ADME, cell-based. The conditions noted are these: mda-mb-231, 6 h. The gist of the method: (§1)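 MDA-MB-231 cells in 10% FBS treated 6 h with water-dissolved peptides, lysed in RIPA with protease/phosphatase inhibitors, sonicated on ice, protein normalized by BCA, then western blotted (4–12% bis-Tris gel, PVDF, 5% milk block, primary overnight at 4 °C). Triplicate biological replicates.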
Background: Immunoblotting shows a protein as a band on a membrane.

The test system of series [3] is MDA-MB-231. Description: Effect on total eIF4G level in human MDA-MB-231 cells at 5 uM after 6 hrs by Western blot analysis. The conditions noted are these: mda-mb-231, 6 h. The series is classed as ADME, cell-based. The method, boiled down:
as §1

In series [4] the test system is MDA-MB-231. The experiment in a line: Effect on total eIF4E level in human MDA-MB-231 cells at 5 uM after 6 hrs by Western blot analysis. The series is classed as ADME, cell-based. The conditions noted are these: mda-mb-231, 6 h. The method, boiled down: as §1
Series [5] concerns the target Eukaryotic translation initiation factor 4E/Eukaryotic translation initiation factor 4E-binding protein 1 (Homo sapiens, UniProt P06730). The experiment in a line: Inhibition of Halo-tagged biotinylated human eIF4E expressed in Escherichia coli/Halo-tagged methyltetrazine-labelled human 4E-BP1 expressed in Escherichia coli protein-protein interaction incubated for 1 hr by catalytic enzyme-linked click chemistry assay.

Series [6] addresses T1, Eukaryotic translation initiation factor 4E (Homo sapiens, UniProt P06730). Description: Binding affinity to N-terminal 10His-tagged m7GDP-bound recombinant human eIF4E expressed in Escherichia coli BL21 (DE3) cells assessed as binding constant at 10 to 25 degreeC by surface plasmon resonance analysis. For orientation: SPR reads the build-up and loss of mass on a sensor chip optically.

Series [7] has as its target T1, Eukaryotic translation initiation factor 4E. Description: Binding affinity to N-terminal 10His-tagged m7GDP-bound recombinant human eIF4E expressed in Escherichia coli BL21 (DE3) cells assessed as binding constant at 25 degreeC by surface plasmon resonance analysis. The method, boiled down: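 m7GDP-bound His10-eIF4E captured to ~600 RU on a Ni-activated HisCap chip. EDTA regeneration between cycles. Kd from global 1:1 fit; triplicate experiments.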

Series [8] has the same target. Description: Binding affinity to N-terminal 10His-tagged m7GDP-bound recombinant human eIF4E expressed in Escherichia coli BL21 (DE3) cells assessed as association rate constant at 25 degreeC by surface plasmon resonance analysis.
The target is the same in series [9]. Description: Binding affinity to N-terminal 10His-tagged m7GDP-bound recombinant human eIF4E expressed in Escherichia coli BL21 (DE3) cells assessed as dissociation rate constant at 25 degreeC by surface plasmon resonance analysis.
For series [10] the target is unchanged. Description: Binding affinity to N-terminal 10His-tagged m7GDP-bound recombinant human eIF4E expressed in Escherichia coli BL21 (DE3) cells assessed as association constant at 12.5 to 200 nM at 10 to 25 degreeC by surface plasmon resonance analysis.
Series [11] has the same target. The experiment in a line: Binding affinity to N-terminal 10His-tagged m7GDP-bound recombinant human eIF4E expressed in Escherichia coli BL21 (DE3) cells assessed as binding constant at 25 degreeC in presence of 1000 mM of NaCl by surface plasmon resonance analysis. The gist of the method:
(§2)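 Peptides injected at 50 μL/min, 10 concentrations (188 nM to 4.0 μM) in duplicate, random order. Chip stripped with EDTA and reloaded between cycles.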

Series [12] has the same target. The experiment in a line: Binding affinity to N-terminal 10His-tagged m7GDP-bound recombinant human eIF4E expressed in Escherichia coli BL21 (DE3) cells assessed as dissociation constant at 10 to 25 degreeC by surface plasmon resonance analysis relative to control. The gist of the method:
as §2

For series [13] the target is unchanged. The experiment in a line: Binding affinity to N-terminal 10His-tagged m7GDP-bound recombinant human eIF4E expressed in Escherichia coli BL21 (DE3) cells assessed as dissociation constant at 25 degreeC in presence 225 to 1000 mM of NaCl by surface plasmon resonance analysis.
The target is the same in series [14].
Series [15] concerns the target Eukaryotic translation initiation factor 4E/Eukaryotic translation initiation factor 4E-binding protein 1 (Homo sapiens) (UniProt P06730+Q13541). Description: Inhibition of eIF4E/4E-BP1 interaction in human MDA-MB-231 cells incubated for 6 hr by m7GDP pull down assay. The series is classed as cell-based.
The target in series [16] is EIF4E/EIF4G1 (Homo sapiens) (UniProt P06730+Q04637). The experiment in a line: Inhibition of eIF4E/eIF4G interaction in human MDA-MB-231 cells incubated for 6 hr by m7GDP pull down assay. The series is classed as cell-based.
The test system of series [17] is MDA-MB-231. Description: Induction of cell lysis in human MDA-MB-231 cells assessed as LDH leakage at 15 uM after 24 hrs by LDH cytotoxicity assay. The conditions noted are these: mda-mb-231, 24 h. For orientation: Release of lactate dehydrogenase indicates damage to the cell membrane.

Sequence of Eukaryotic translation initiation factor 4E/Eukaryotic translation initiation factor 4E-binding protein 1 (P06730 whole entry): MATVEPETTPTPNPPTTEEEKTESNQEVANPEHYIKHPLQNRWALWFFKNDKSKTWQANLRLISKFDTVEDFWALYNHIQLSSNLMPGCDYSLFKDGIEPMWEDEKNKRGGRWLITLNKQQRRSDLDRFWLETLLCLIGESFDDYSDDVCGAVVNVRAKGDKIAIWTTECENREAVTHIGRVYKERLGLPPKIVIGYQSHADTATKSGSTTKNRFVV
Sequence of Eukaryotic translation initiation factor 4E/Eukaryotic translation initiation factor 4E-binding protein 1 (Q13541 whole entry, further chain): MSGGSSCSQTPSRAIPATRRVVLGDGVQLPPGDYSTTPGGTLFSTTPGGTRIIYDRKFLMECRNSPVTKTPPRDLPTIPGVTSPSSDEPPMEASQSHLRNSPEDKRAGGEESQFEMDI
T1 sequence (P06730 whole entry): as the sequence (P06730 whole entry) above
Sequence of Eukaryotic translation initiation factor 4E/Eukaryotic translation initiation factor 4E-binding protein 1 (Homo sapiens) (P06730 2-217 limits assumed): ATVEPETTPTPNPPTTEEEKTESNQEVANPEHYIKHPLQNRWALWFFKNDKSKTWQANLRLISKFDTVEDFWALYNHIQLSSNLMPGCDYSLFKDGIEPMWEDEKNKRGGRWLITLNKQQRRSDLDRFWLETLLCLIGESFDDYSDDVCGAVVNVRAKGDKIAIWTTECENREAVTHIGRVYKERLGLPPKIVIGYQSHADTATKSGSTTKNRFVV
Sequence of Eukaryotic translation initiation factor 4E/Eukaryotic translation initiation factor 4E-binding protein 1 (Homo sapiens) (Q13541 2-118 partner limits assumed): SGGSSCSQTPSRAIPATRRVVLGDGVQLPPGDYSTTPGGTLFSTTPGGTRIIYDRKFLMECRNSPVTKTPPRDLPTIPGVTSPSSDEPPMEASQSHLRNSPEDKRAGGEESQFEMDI

For the compound `CC[C@H](C)[C@H](NC(=O)[C@H](CCCNC(=N)N)NC(=O)[C@@H](NC(=O)CNC(C)=O)[C@@H](C)O)C(=O)N[C@H](C(=O)N[C@@H](Cc1ccc(O)cc1)C(=O)N[C@@H](CC(=O)O)C(=O)N[C@@H](CCCNC(=N)N)C(=O)N[C@@]1(C)CCC/C=C\CCC[C@@](C)(C(=O)N[C@@H](CS)C(=O)N[C@@H](CCCNC(=N)N)C(=O)N[C@@H](CC(N)=O)C(N)=O)NC(=O)[C@H](CCSC)NC(=O)[C@H](CC(C)C)NC(=O)[C@H](Cc2ccccc2)NC1=O)[C@@H](C)CC`, the outcome with MDA-MB-231 [1] was Active. The Activity result in the series on MDA-MB-231 [2], with MDA-MB-231 [3] and in the series on MDA-MB-231 [4] was “Non-Toxic” throughout. The IC50 in [5] fell in the range of 3.1 to 6.7 nM.
With Ac-KKRYSREQLLGL-NH2, in series [6], the K entry was “Active”. In addition, the results for the K in [7] and in [11] were 62 nM and 14 to 62 nM, respectively. Moreover, the kon in [8] was determined as 2 ×10⁶ /M/s. For the same compound, the koff in series [9] was 123 ×10⁻³ /s. Moreover, in [10], the Ka entry was “inactive”. Besides, the fold change (FC) in series [12] was in the range of 3.9 to 5.5. The IC50 in series [5] fell in the range of 384 to 633 nM.
Regarding `CC(=O)N[C@@H](CCCCN)C(=O)N[C@@H](CCCCN)C(=O)N[C@@H](CCCNC(=N)N)C(=O)N[C@@H](Cc1ccc(O)cc1)C(=O)N[C@@H](CC(=O)O)C(=O)N[C@@H](CCCNC(=N)N)C(=O)N[C@@]1(C)CCC/C=C\CCC[C@@](C)(C(=O)N[C@@H](Cc2ccccc2)C(=O)N[C@@H](CCC(N)=O)C(=O)N[C@@H](Cc2ccccc2)C(N)=O)NC(=O)[C@H](CC(C)C)NC(=O)[C@H](CC(C)C)NC(=O)[C@H](Cc2ccccc2)NC1=O` (Ac-KKRYDR[S5]FLL[S5]FQF-NH2; staple (Z) 7-11), in [5], the IC50 lay within 4500 to 7300 nM.
As to `CC[C@H](C)[C@H](NC(=O)[C@@H](NC(=O)[C@@H](N)CCCNC(=N)N)[C@@H](C)CC)C(=O)N[C@@H](Cc1ccc(O)cc1)C(=O)N[C@@H](CC(=O)O)C(=O)N[C@@H](CCCNC(=N)N)C(=O)N[C@@H](CCCCN)C(=O)N[C@@H](Cc1ccccc1)C(=O)N[C@@H](CC(C)C)C(=O)N[C@@H](CCSC)C(=O)N[C@@H](CCC(=O)O)C(=O)N[C@@H](CS)C(=O)N[C@@H](CCCNC(=N)N)C(=O)N[C@@H](CC(N)=O)C(N)=O`, the Kd result in series [13] was “Not Active”. Also, the Ka entry in [14] is “inactive”. Further, in [11], the K result is “Active”. In addition, the fold change (FC) in series [12] lay in the range of 3.9 to 5.5.
For `CC(=O)N[C@@H](CCCCN)C(=O)N[C@@H](CCCCN)C(=O)N[C@@H](CCCNC(=N)N)C(=O)N[C@@H](Cc1ccc(O)cc1)C(=O)N[C@@H](CO)C(=O)N[C@@H](CCCNC(=N)N)C(=O)N[C@@]1(C)CCC/C=C\CCC[C@@](C)(C(=O)N[C@@H](CC(C)C)C(N)=O)NC(=O)[C@H](CC(C)C)NC(=O)[C@H](CC(C)C)NC(=O)[C@H](CCC(N)=O)NC1=O`, the inhibition entry in [15] and in series [16] was “Dose-dependent effect” in each case. Besides, the result in the series with MDA-MB-231 [1] was Active. In addition, the Activity result in the series on MDA-MB-231 [2], with MDA-MB-231 [17], in the series on MDA-MB-231 [3] and in the series on MDA-MB-231 [4] was “Non-Toxic” each time. For the same compound, the IC50 in [5] lay within 16.6 to 31 nM.
As for `CC[C@H](C)[C@H](NC(=O)[C@H](CCCNC(=N)N)NC(=O)[C@@H](NC(=O)CNC(C)=O)[C@@H](C)O)C(=O)N[C@H](C(=O)N[C@@H](Cc1ccc(O)cc1)C(=O)N[C@@H](CC(=O)O)C(=O)N[C@@H](CCCNC(=N)N)C(=O)N[C@@]1(C)CCC/C=C\CCC[C@@](C)(C(=O)N[C@@H](CS)C(=O)N[C@@H](CCCNC(=N)N)C(=O)N[C@@H](CC(N)=O)C(N)=O)NC(=O)[C@H](C)NC(=O)[C@H](C)NC(=O)[C@H](Cc2ccccc2)NC1=O)[C@@H](C)CC`, the outcome with MDA-MB-231 [1] was inactive.
For H-KKRYDRKFLMECRN-NH2, in series [8], the kon stood at 2 ×10⁶ /M/s. Besides, the fold change (FC) in [12] was 3.9 to 5.5.
In turn, `CC(=O)N[C@@H](CCCCN)C(=O)N[C@@H](CCCCN)C(=O)N[C@@H](CCCNC(=N)N)C(=O)N[C@@H](Cc1ccc(O)cc1)C(=O)N[C@@H](CC(=O)O)C(=O)N[C@@H](CCCNC(=N)N)C(=O)N[C@@H](CCC(=O)O)C(=O)N[C@@H](Cc1ccccc1)C(=O)N[C@@H](CC(C)C)C(=O)N[C@@H](CC(C)C)C(=O)NCC(=O)N[C@@H](Cc1ccccc1)C(=O)N[C@@H](CCC(N)=O)C(=O)N[C@@H](Cc1ccccc1)C(N)=O` returned an IC50 in series [5] of 137 to 195 nM.
